Screens as filed in PubChem BioAssay.
STAT1 inh: STAT1 signaling inhibitors, primary screen, cell-based, HTS, luciferase reporter; inhibition, % at 5.5 µM; NIH 3T3 STAT1-luciferase reporter, IFN-gamma, luminescence; 0.35% of 200,000 active;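 active means inhibition above a set limit, the mean inhibition across all tested compounds plus 3 SD, cut at about 34% in these data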
STAT3 blocker: IL-6 driven STAT3 reporter inhibitors, primary screen, U3A cells, luciferase, luminescence, MLSCN library | IL-6 STAT3-luciferase reporter; host cell line lacks STAT1 | inhibition, % at 5.5 µM | 0.89% of 190,000 active;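 active means inhibition above the mean inhibition across all screened compounds plus 3 SD, cut at about 44% in these data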
STAT1 act: STAT1 signaling activators, primary screen, cell-based, HTS, luciferase reporter | NIH 3T3 STAT1-luciferase reporter, IFN-gamma, luminescence; 100% = IFN-gamma alone, no compound | activation (% of control), % at 5.5 µM | 2.6% of 200,000 active;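 active means activation above the screen-wide mean activation plus 3 SD, cut at about 130% in these data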
HSV replic up: enhancers of HSV replication in host cells, fold increase, host cell viability. HSV replication augmentation in cells. maximum fold increase. 0.005% of 220,000 active. AID 1956, 2009; in the data active means maximum fold increase above about 1.5; inconclusive means no clear call, values can overlap the other calls; tested in PC3 cells
STAT3 activator: IL-6 driven STAT3 reporter potentiators, primary screen, U3A cells, luciferase, luminescence, MLSCN library; activation (% of control), % at 5.6 µM; 0.91% of 190,000 active; IL-6 STAT3-luciferase reporter; 100% = signal with IL-6 EC80 alone;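 active means activation above the screen-wide mean of compound activation plus 3 SD, cut at about 130% in these data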
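Assay system – human STAT1-deficient U3A cells with stable STAT3-luciferase reporter · Also added – IL-6 (33 ng/mL) · Schedule – compound 1 h, then IL-6 6 h at 37 °C · Technique – reporter luminescence signal · Evaluation – % activation versus median of IL-6-stimulated wells · Benchmarks – IL-6-only wells as 100% reference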
Cl transport mod: KCC2 cotransporter modulators, thallium flux, primary screen, cell-based, HEK293 KCC2, FluoZin-2 fluorescence, MLSMR; Solute carrier family 12 member 5 (Homo sapiens), Q9H2X9; B-score of Tl+ flux slope (higher = more flux/activation; lower = inhibition) at 10 µM; KCC2 cells, thallium flux FluoZin-2 fluorescence; 2.2% of 190,000 active; AID 1456, 2008;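 active means thallium flux slope and its plate-corrected score both differing from the plate sample mean at a set confidence after two filtering rounds, in either direction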;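 further: slope of fluorescence scaled to starting intensity during 10 to 20 s after thallium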
Target sequence (Q9H2X9 whole entry, looked up): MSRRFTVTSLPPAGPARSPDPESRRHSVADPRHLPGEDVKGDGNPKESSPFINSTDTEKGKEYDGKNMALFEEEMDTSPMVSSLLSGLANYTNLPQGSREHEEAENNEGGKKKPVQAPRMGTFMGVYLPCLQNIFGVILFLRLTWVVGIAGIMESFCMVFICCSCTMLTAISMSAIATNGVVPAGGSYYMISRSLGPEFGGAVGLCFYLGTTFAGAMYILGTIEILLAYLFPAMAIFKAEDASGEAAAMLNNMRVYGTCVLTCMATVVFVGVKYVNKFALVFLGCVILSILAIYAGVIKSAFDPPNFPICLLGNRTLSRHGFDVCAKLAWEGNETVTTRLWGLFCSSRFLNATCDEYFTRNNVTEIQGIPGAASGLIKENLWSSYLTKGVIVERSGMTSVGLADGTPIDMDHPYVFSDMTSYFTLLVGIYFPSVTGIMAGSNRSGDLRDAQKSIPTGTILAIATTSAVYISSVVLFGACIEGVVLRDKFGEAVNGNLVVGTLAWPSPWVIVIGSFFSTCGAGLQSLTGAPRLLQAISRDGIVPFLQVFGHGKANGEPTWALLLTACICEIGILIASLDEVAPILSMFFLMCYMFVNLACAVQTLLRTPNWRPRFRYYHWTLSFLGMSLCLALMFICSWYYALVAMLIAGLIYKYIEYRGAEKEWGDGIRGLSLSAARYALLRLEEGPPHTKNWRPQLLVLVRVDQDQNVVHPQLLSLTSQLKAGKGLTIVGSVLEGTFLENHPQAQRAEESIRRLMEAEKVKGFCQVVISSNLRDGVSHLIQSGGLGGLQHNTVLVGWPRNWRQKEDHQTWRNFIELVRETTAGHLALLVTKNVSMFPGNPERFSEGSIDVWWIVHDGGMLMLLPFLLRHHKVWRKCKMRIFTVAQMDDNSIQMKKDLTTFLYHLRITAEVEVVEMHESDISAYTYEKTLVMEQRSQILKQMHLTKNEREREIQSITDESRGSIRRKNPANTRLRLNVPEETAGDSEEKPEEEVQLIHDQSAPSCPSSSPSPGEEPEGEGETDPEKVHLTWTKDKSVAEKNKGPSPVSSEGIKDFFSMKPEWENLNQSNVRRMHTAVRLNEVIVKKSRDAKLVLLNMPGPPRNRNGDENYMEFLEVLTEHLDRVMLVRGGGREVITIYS
KCC2 secondary: KCC2 modulators in sodium-free buffer, confirmation, cell-based, HEK293 KCC2, thallium flux, secondary assay; shares compounds with Cl transport mod; FluoZin2 fluorescence; active compounds read high; normalised thallium flux (F/F0 slope) at 10 µM; 15% of 3,700 active; AID 1713, 2009;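 active means thallium flux slope above the same plate's solvent-only control mean plus 3 SD; inconclusive means the two replicate wells disagree; inactive means no significant difference from solvent-only control wells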
KCC2 bumet counter: thallium flux persisting under bumetanide in KCC2 cells, confirmation, counter-screen for KCC2 modulator project, cell-based, HEK293 KCC2, FluoZin2, secondary assay 3; shares compounds with Cl transport mod; HEK293-KCC2 + bumetanide/ouabain; active compounds read high; normalized thallium flux at 10 µM; 49% of 3,700 active; AID 1714, 2009;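 active means thallium entry rate above the same plate's blocked-transporter control wells by more than 3 SD; inconclusive means the two repeat wells disagree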;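 further: raw slope of fluorescence over initial fluorescence between 10 and 20 s after thallium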
KCC2 sec2: KCC2 modulators without ouabain present, confirmation, cell-based, HEK293 KCC2, thallium flux, FluoZin2, secondary assay 2; 23% of 3,700 active; thallium flux FluoZin2 fluorescence; actives lie on both sides; F/F0 rise rate, 10–20 s post-thallium; shares compounds with Cl transport mod; normalized thallium flux at 10 µM;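 active means thallium flux slope more than 3 SD above or below the plate's solvent-only control mean, mostly below; inconclusive means the two repeat wells disagreed; inactive means no significant shift from solvent-only controls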
HEK counter1: thallium flux modulation in parental HEK cells, confirmation, counter-screen for KCC2 modulator project, cell-based, counterscreen 1. shares compounds with Cl transport mod. HEK293 parental cells, thallium flux FluoZin2, ouabain; baseline-ratio fluorescence slope, 10–20 s after thallium. thallium flux rate (normalised fluorescence) at 10 µM. 46% of 3,700 active. AID 1716, 2009;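 active means thallium flux rate significantly above the same plate's solvent-only control wells, beyond their mean plus 3 SD; inconclusive means the two replicate wells gave conflicting results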
KCC2 ouabain: KCC2 inhibitors and activators, ouabain retest, confirmation, HEK-KCC2 cells | shares compounds with Cl transport mod | HEK293-KCC2, thallium flux FluoZin2 fluorescence; bidirectional: low = inhibitor, high = activator | raw Tl+ flux slope (below DMSO = inhibition, above = activation) at 10 µM | 48% of 3,700 active | AID 1717, 2009;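 active means thallium flux slope beyond 3 SD from same-plate DMSO control mean in most replicates, usually higher, sometimes lower; inconclusive means repeat tests gave conflicting results; inactive means no significant difference from controls in most replicates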;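 further: slope of initial-normalized fluorescence between seconds 10 and 20 after thallium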
HEK293 Tl flux2: native HEK Tl+ uptake effects, second counter-screen – HEK cells, counterscreen 2, counter-screen for KCC2 modulator project, confirmation; HEK293 parental, thallium flux FluoZin-2 fluorescence slope; shares compounds with Cl transport mod; AID 1718, 2009; 33% of 3,700 active; thallium flux slope at 10 µM;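 active means thallium flux slope above the same plate's solvent-control mean plus 3 SD in both duplicate wells; inconclusive means duplicate wells that disagreed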;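 further: run without ouabain in cells lacking the KCC2 cotransporter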
A number is an active result; n = inactive; u = inconclusive; x = no result shown. Compounds with a hit are over-represented: about 5.5% of the library has one in this group of screens.

SMILES | STAT1 inh | STAT3 blocker | STAT1 act | HSV replic up | STAT3 activator | Cl transport mod | KCC2 secondary | KCC2 bumet counter | KCC2 sec2 | HEK counter1 | KCC2 ouabain | HEK293 Tl flux2
CCc1ccc(-n2c(=O)c3c(C)c(C(=O)N(C)C)sc3n(CC(=O)NCc3ccco3)c2=O)cc1 | n | n | n | n | n | 3.8 | n | n | n | n | n | n
Cc1ccccc1-c1nc(CS(=O)CC(=O)NCc2ccccc2)c(C)o1 (centres undefined) | n | n | n | n | n | x | n | u | 0.0236 | n | u | n
CC(=O)Nc1ccc(S(=O)(=O)NCc2ccncc2)cc1 | n | n | n | n | n | n | x | x | x | x | x | x
O=c1c2ccc(Cl)cc2[nH]c(=S)n1Cc1cccnc1 | n | n | n | x | n | 3.6 | 0.013 | 0.03 | n | 0.015 | n | 0.011
Cc1ccc(-c2n[nH]c(=O)c3ccccc23)cc1S(=O)(=O)NCCN1CCOCC1 | n | n | n | n | n | n | n | 0.0087 | n | 0.0088 | n | u
Cc1c(-c2n[nH]c(=S)n2-c2ccc(Br)cc2)nnn1-c1ccc(Cl)cc1 | n | n | n | n | n | 5.4 | n | 0.024 | n | 0.01 | n | u
CCOC(=O)C1=C(C)N=C2SC(C)C(=O)N2C1c1ccc(OCC)c(OCC)c1 (centres undefined) | n | n | n | n | n | x | x | x | x | x | x | x
O=C(C1CCCN(S(=O)(=O)c2cccc3nonc23)C1)N1CCC(Cc2ccccc2)CC1 (centres undefined) | n | n | n | n | n | x | n | u | 0.024 | n | u | n
CCOCCCNC(=O)c1ccc(-n2c(=S)[nH]c3ccccc3c2=O)cc1 | n | n | n | n | n | 10.5 | u | 0.0149 | n | 0.00928 | u | 0.0103
CC1=Nc2ccccc2/C1=C/c1nc(-c2ccc(C)s2)oc1O | n | n | n | n | n | n | x | x | x | x | x | x
O=C(O)CSCC(=O)NCc1cccc(C(F)(F)F)c1 | n | n | n | n | n | n | x | x | x | x | x | x
O=c1c2ccccc2ncn1Cc1ccc(Cl)cc1 | n | n | n | n | n | n | x | x | x | x | x | x
O=S(=O)(Nc1ncnc2sc3c(c12)CCC3)c1ccc2ccccc2c1 | n | n | n | n | n | -3.1 | n | 0.0056 | n | n | n | n
Cc1ccc2c(Cl)cc(Cl)c(OCC(=O)NCCc3ccccn3)c2n1 | n | n | n | n | n | n | x | x | x | x | x | x
Cc1ccc(Cn2c(=N)c(C(=O)NCc3ccco3)cc3c(=O)n4ccccc4nc32)cc1 | n | n | n | x | n | 5.69 | n | u | u | 0.00548 | n | n
CCOC(=O)Cn1cnc2c(cnn2-c2ccc(Cl)cc2)c1=O | n | n | n | n | n | n | x | x | x | x | x | x
CCN(CC)S(=O)(=O)c1ccc(N2CCCC2)c(NC(=O)CC(C)(C)C)c1 | x | x | x | n | x | n | x | x | x | x | x | x
CN(C1CCS(=O)(=O)C1)S(=O)(=O)c1cccc2nsnc12 (centres undefined) | n | n | n | n | n | x | n | n | n | n | n | n
O=C(NC(=S)NCCO)c1sc2ccccc2c1Cl | n | n | n | n | n | 3.7 | n | 0.011 | n | 0.015 | n | n
COc1cc(C(C(=O)NC2CCCCC2)N(Cc2ccco2)C(=O)c2cnccn2)cc(OC)c1OC (centres undefined) | n | n | n | n | n | n | x | x | x | x | x | x
CCn1c(N2CCN(CC(=O)c3c(C)n(C)c4ccccc34)CC2)nc2c1c(=O)[nH]c(=O)n2C | n | n | n | n | n | x | x | x | x | x | x | x
CCc1ccc(Nc2nnc(SCC(=O)NC(=O)c3cccn3C)s2)cc1 | n | n | n | n | n | -4.9 | n | n | 0.025 | u | 0.012 | n
CC(C)(C)N/C=C(\C#N)S(=O)(=O)c1ccc(Br)cc1 | x | x | x | n | x | n | x | x | x | x | x | x
CCOCCCn1c(=S)[nH]c2cc3c(cc2c1=O)OCO3 | n | n | n | x | n | 5.7 | u | 0.043 | n | 0.019 | 0.04 | u
COCc1cc(C)nc(OCC(=O)N/N=C/c2ccco2)c1C#N | n | n | n | n | n | n | x | x | x | x | x | x
SMILES | STAT1 inh | STAT3 blocker | STAT1 act | HSV replic up | STAT3 activator | Cl transport mod | KCC2 secondary | KCC2 bumet counter | KCC2 sec2 | HEK counter1 | KCC2 ouabain | HEK293 Tl flux2
Fc1ccc(CNC(=S)NC2CCCC2)cc1 | n | n | n | n | n | n | x | x | x | x | x | x
COc1ccccc1/C=C\C=N\n1c(-c2ccc(Cl)cc2)n[nH]c1=S | n | n | n | n | n | n | x | x | x | x | x | x
NCCCC[C@H]1CNC(=S)N1CCc1cccc(F)c1 | n | x | n | n | x | n | x | x | x | x | x | x
COc1ccc(S(=O)(=O)N(C)CC(=O)N2CCC(C(N)=O)CC2)cc1Cl | n | n | n | n | n | n | x | x | x | x | x | x
O=c1cc(-c2ccccc2)nc2cc(-c3ccco3)[nH]n12 | x | x | x | u | x | 3.9 | u | 0.014 | n | 0.011 | u | n
CCC(C)(C)NC(=O)CN(Cc1ccccc1Cl)C(=O)CCC(=O)Nc1cc(C)ccn1 | n | n | n | n | n | n | x | x | x | x | x | x
Cc1ccc(NC(=O)C2c3ccccc3Oc3ccccc32)c(C)c1 | n | n | n | n | n | n | x | x | x | x | x | x
O=C(CCc1nnc(COc2ccccc2)o1)NCc1ccc(Cl)s1 | n | n | n | n | n | n | x | x | x | x | x | x
CS(=O)(=O)N(CC(=O)NCCSc1ccccn1)c1ccc(F)cc1 | n | n | n | n | n | n | x | x | x | x | x | x
Cc1ccc(C(=O)Nc2nc(=O)n(C(=O)c3ccccc3Cl)s2)cc1 | n | n | 141 | n | n | -7.2 | n | u | 0.024 | n | 0.012 | n
